According to ChEMBL document CHEMBL1126324, “Cardiotonic agents. 7. Prodrug derivatives of 4-ethyl-1,3-dihydro- 5-[4-(2-methyl-1H-imidazol-1-yl)benzoyl]-2H-imidazol-2-one” (J Med Chem, 1992):
Converted amounts (≈) assume the structure as drawn.

What was measured:
[1] = Partition coefficient was determined in an octanol/ pH 7.4 phosphate buffer system.; assay type: physicochemical; conditions: octanol/water
[2] = Solubility was measured in pH 7.4 phosphate buffer; assay type: physicochemical
Summary of the method: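 Solubility in pH 7.4 phosphate buffer, quantified by HPLC.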

[3] = Half life time was observed by 50% conversion to compound 1 at pH 1.5; assay type: ADME
Summary of the method: (§1)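 Aliquots taken at set intervals; prodrug, parent and internal standard quantified by reversed-phase HPLC with UV detection (alkyl phenyl column, 50 °C, phosphate/CH3CN gradient). t1/2 of drug consumed; mean of at least two determinations.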

[4] = Half life time was observed by 50% conversion to compound 1 at pH 7.4; assay type: ADME; summary of the method: as §1
Mustela putorius furo = species: Mustela putorius furo; assay: Increased contractile force of ferret papillary muscle; assay type: functional, Muscle tissue
Summary of the method: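 Isolated ferret papillary muscle, 30-min preincubation with compound; value is the concentration (μM) giving a 20% increase in contractile force. Mean of at least two determinations, with and without 1 μM propranolol co-administration.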

Canis familiaris = species: Canis familiaris; assay: Half life time was observed by 50% conversion to compound 1 in dog plasma; assay type: ADME, Canis lupus familiaris; conditions: in vitro
Summary of the method: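 Prodrug with internal standard diluted 1:100 from stock in 0.05 M NaH2PO4/0.1% H3PO4 into fasted canine plasma, held at 37 °C. Conversion to parent followed by HPLC; half-life of drug consumed.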

[5] = Inhibition of c-AMP phosphodiesterase

Row | SMILES | Partition coefficient [1] | solubility [2] | T1/2 [3] | T1/2 [4] | T1/2 (Canis familiaris) | IC50 [5] | C20 (Mustela putorius furo)
1 | CCc1nc(O)n(C(=O)Cc2ccccc2)c1C(=O)c1ccc(-n2ccnc2C)cc1 |  | 25 µM (≈ 10.4 µg/mL) | 39 h | 1.5 h |  |  | 0.2 µM
2 | CCc1nc(O)n(Cc2ccccc2)c1C(=O)c1ccc(-n2ccnc2C)cc1 |  |  |  |  |  |  | 13 µM
3 | CCc1nc(O)n(C(=O)c2ccccc2)c1C(=O)c1ccc(-n2ccnc2C)cc1 | 92 | 23 µM (≈ 9.21 µg/mL) | 263 h | 25 h | 0.633 h | 157 µM | 0.2 µM
4 | CCc1[nH]c(O)nc1C(=O)c1ccc(-n2ccnc2C)cc1 | 7 | 44 µM (≈ 13 µg/mL) |  |  |  |  | 0.5 µM

Second part, led by results:

Row | Partition coefficient [1] | solubility [2] | T1/2 [3] | T1/2 [4] | T1/2 (Canis familiaris) | IC50 [5] | SMILES | C20 (Mustela putorius furo)
5 | 26 | 40 µM (≈ 13.5 µg/mL) | 21 h | 8 h | 0.5 h |  | CCc1nc(O)n(C(C)=O)c1C(=O)c1ccc(-n2ccnc2C)cc1 | 0.2 µM
6 | > 200 | 10 µM (≈ 3.66 µg/mL) | 132 h | 8 h | 0.783 h |  | CCc1nc(O)n(C(=O)C(C)C)c1C(=O)c1ccc(-n2ccnc2C)cc1 | 0.3 µM
7 | 52 | 30 µM (≈ 10.6 µg/mL) | 17 h | 6 h | 0.5 h |  | CCC(=O)n1c(O)nc(CC)c1C(=O)c1ccc(-n2ccnc2C)cc1 | 0.3 µM
